Reference: ChEMBL document CHEMBL1649151, “Urinary bactericidal activity of Doripenem versus that of levofloxacin in patients with complicated urinary tract infections or pyelonephritis” (Antimicrob Agents Chemother, 2009)
Values after ≈ are worked out from the molar mass of the structure shown.

Columns and labels:
Escherichia coli [1] = test: Antimicrobial activity against Escherichia coli 1889646 B-F isolated from patient with pyelonephritis assessed as >3-log reduction in urinary bacterial titer after 24 hrs; type: functional, Urine
How it was run: (§1)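 Urine was collected on day 3 of i.v. therapy (steady state) over 4-h intervals from infusion start (0–4 to 20–24 h), stored at –80°C and sterile filtered. It was serially diluted twofold (1:0 up to 1:131,072) in the patient's own pre-dose drug-free urine. Microdilution used a final inoculum of 1.0 x 10^6 to 9.5 x 10^6 CFU/ml, incubated 18 h at 37°C in air. 10 µl was subcultured onto 5% blood Columbia agar for 24 h at 37°C. The bactericidal endpoint was >99.9% (>3-log) kill, reported as a reciprocal titer.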

Enterococcus faecalis [2] = test: Antimicrobial activity against Enterococcus faecalis 2215770 B-T isolated from patient with pyelonephritis by Etest; type: functional
Escherichia coli [3] = test: Antimicrobial activity against Escherichia coli 1821385 B-C isolated from patient with pyelonephritis assessed as >3-log reduction in urinary bacterial titer after 16 hrs; type: functional, Urine; how it was run: as §1
Enterococcus faecalis [4] = test: Antimicrobial activity against Enterococcus faecalis 2215770 B-T isolated from patient with pyelonephritis assessed as >3-log reduction in urinary bacterial titer after 20 hrs; type: functional, Urine
How it was run: (§2)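 Urine was collected before dosing and on day 3 of i.v. therapy (steady state), in 4-h intervals from infusion start (0–4 to 20–24 h), stored at −80°C and sterile filtered. It was serially diluted twofold (1:0 to 1:131,072) in the patient's drug-free pre-dose urine. Microdilution used an inoculum of 1.0 x 10^6–9.5 x 10^6 CFU/ml, incubated 18 h at 37°C, then subcultured 24 h on blood agar. The endpoint was >99.9% kill, reported as reciprocal titer.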

Escherichia coli [5] = test: Antimicrobial activity against Escherichia coli 1889646 B-F isolated from patient with pyelonephritis assessed as >3-log reduction in urinary bacterial titer after 16 hrs; type: functional, Urine; how it was run: as §1
Escherichia coli [6] = test: Antimicrobial activity against Escherichia coli 1821385 B-C isolated from patient with pyelonephritis assessed as >3-log reduction in urinary bacterial titer after 4 hrs; type: functional, Urine; how it was run: as §1
Escherichia coli [7] = test: Antimicrobial activity against Escherichia coli 2297257 B-W isolated from patient with pyelonephritis assessed as >3-log reduction in urinary bacterial titer after 20 hrs; type: functional, Urine
Escherichia coli [8] = test: Antimicrobial activity against Escherichia coli 2062717 B-P isolated from patient with pyelonephritis assessed as >3-log reduction in urinary bacterial titer after 8 hrs; type: functional, Urine
[9] = test system: Staphylococcus haemolyticus; test: Antimicrobial activity against Staphylococcus haemolyticus 1949819 B-M isolated from patient with pyelonephritis assessed as >3-log reduction in urinary bacterial titer after 4 hrs; type: functional, Urine
Enterococcus faecalis [10] = test: Antimicrobial activity against Enterococcus faecalis 2215770 B-T isolated from patient with pyelonephritis assessed as >3-log reduction in urinary bacterial titer after 8 hrs; type: functional, Urine; how it was run: as §2
[11] = test system: Staphylococcus haemolyticus; test: Antimicrobial activity against Staphylococcus haemolyticus 1949819 B-M isolated from patient with pyelonephritis assessed as >3-log reduction in urinary bacterial titer after 16 hrs; type: functional, Urine
Escherichia coli [12] = test: Antimicrobial activity against Escherichia coli 1949825 B-K isolated from patient with pyelonephritis assessed as >3-log reduction in urinary bacterial titer after 4 hrs; type: functional, Urine
How it was run: (§3)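 Patient urine was collected on day 3 of i.v. therapy (steady state) over 4-h intervals after infusion start, stored at –80°C, and sterile filtered. It was twofold serially diluted (1:0 to 1:131,072) in the patient's own pre-dose drug-free urine, inoculated to 1.0 x 10^6–9.5 x 10^6 CFU/ml, and incubated for 18 h at 37°C. Subcultures were grown on blood agar for 24 h. The UBT is the reciprocal of the highest dilution giving >99.9% kill.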

Escherichia coli [13] = test: Antimicrobial activity against Escherichia coli 2062717 B-P isolated from patient with pyelonephritis assessed as >3-log reduction in urinary bacterial titer after 20 hrs; type: functional, Urine
Escherichia coli [14] = test: Antimicrobial activity against Escherichia coli 1655646 A-Y isolated from patient with pyelonephritis assessed as >3-log reduction in urinary bacterial titer after 12 hrs; type: functional, Urine; how it was run: as §2
Escherichia coli [15] = test: Antimicrobial activity against Escherichia coli 1889647 B-H isolated from patient with pyelonephritis by Etest; type: functional
[16] = test system: Staphylococcus epidermidis; test: Antimicrobial activity against Staphylococcus epidermidis 2297262-9 B-V isolated from patient with pyelonephritis assessed as >3-log reduction in urinary bacterial titer after 8 hrs; type: functional, Urine
Enterococcus faecalis [17] = test: Antimicrobial activity against Enterococcus faecalis 2215767-10 B-S isolated from patient with pyelonephritis assessed as >3-log reduction in urinary bacterial titer after 16 hrs; type: functional, Urine; how it was run: as §2
Pseudomonas aeruginosa [18] = test: Antimicrobial activity against Pseudomonas aeruginosa 2062713 B-Q isolated from patient with pyelonephritis assessed as >3-log reduction in urinary bacterial titer after 12 hrs; type: functional, Urine
Pseudomonas aeruginosa [19] = test: Antimicrobial activity against Pseudomonas aeruginosa 2062713 B-Q isolated from patient with pyelonephritis assessed as >3-log reduction in urinary bacterial titer after 16 hrs; type: functional, Urine
Escherichia coli [20] = test: Antimicrobial activity against Escherichia coli 1889647 B-H isolated from patient with pyelonephritis assessed as >3-log reduction in urinary bacterial titer after 8 hrs; type: functional, Urine; how it was run: as §1
[21] = test system: Staphylococcus epidermidis; test: Antimicrobial activity against Staphylococcus epidermidis 1949822 B-J isolated from patient with pyelonephritis assessed as >3-log reduction in urinary bacterial titer after 16 hrs; type: functional, Urine
Escherichia coli [22] = test: Antimicrobial activity against Escherichia coli 1821386 B-D isolated from patient with pyelonephritis assessed as >3-log reduction in urinary bacterial titer after 20 hrs; type: functional, Urine; how it was run: as §1
Pseudomonas aeruginosa [23] = test: Antimicrobial activity against Pseudomonas aeruginosa 2062713 B-Q isolated from patient with pyelonephritis assessed as >3-log reduction in urinary bacterial titer after 4 hrs; type: functional, Urine
Staphylococcus aureus = test: Antimicrobial activity against Staphylococcus aureus 2215767-9 B-S isolated from patient with pyelonephritis assessed as >3-log reduction in urinary bacterial titer after 12 hrs; type: functional, Urine
Escherichia coli [24] = test: Antimicrobial activity against Escherichia coli 1780064 A-X isolated from patient with pyelonephritis assessed as >3-log reduction in urinary bacterial titer after 20 hrs; type: functional, Urine; how it was run: as §1
Escherichia coli [25] = test: Antimicrobial activity against Escherichia coli 1821386 B-D isolated from patient with pyelonephritis assessed as >3-log reduction in urinary bacterial titer after 12 hrs; type: functional, Urine; how it was run: as §1
Escherichia coli [26] = test: Antimicrobial activity against Escherichia coli 1655646 A-Y isolated from patient with pyelonephritis assessed as >3-log reduction in urinary bacterial titer after 4 hrs; type: functional, Urine; how it was run: as §2
Pseudomonas aeruginosa [27] = test: Antimicrobial activity against Pseudomonas aeruginosa 2062713 B-Q isolated from patient with pyelonephritis assessed as >3-log reduction in urinary bacterial titer after 20 hrs; type: functional, Urine
[28] = test system: Staphylococcus epidermidis; test: Antimicrobial activity against Staphylococcus epidermidis 2297262-9 B-V isolated from patient with pyelonephritis assessed as >3-log reduction in urinary bacterial titer after 24 hrs; type: functional, Urine
Escherichia coli [29] = test: Antimicrobial activity against Escherichia coli 2062716 B-R isolated from patient with pyelonephritis assessed as >3-log reduction in urinary bacterial titer after 16 hrs; type: functional, Urine; how it was run: as §3
Escherichia coli [30] = test: Antimicrobial activity against Escherichia coli 1780064 A-X isolated from patient with pyelonephritis assessed as >3-log reduction in urinary bacterial titer after 4 hrs; type: functional, Urine; how it was run: as §1
Pseudomonas aeruginosa [31] = test: Antimicrobial activity against Pseudomonas aeruginosa 1821383 B-E isolated from patient with pyelonephritis assessed as >3-log reduction in urinary bacterial titer after 16 hrs; type: functional, Urine
Serratia marcescens = test: Antimicrobial activity against Serratia marcescens 2297260 B-U isolated from patient with pyelonephritis assessed as >3-log reduction in urinary bacterial titer after 24 hrs; type: functional, Urine

**Q.** `C[C@@H](O)[C@H]1C(=O)N2C(C(=O)O)=C(S[C@@H]3CN[C@H](CNS(N)(=O)=O)C3)[C@H](C)[C@H]12` [DORIPENEM] was tested. Which urinary bactericidal titer (Escherichia coli [1]) did it give?
**A.** 65500 reciprocal titer

**Q.** And the MIC (Enterococcus faecalis [2])?
**A.** 0.25 µg/mL (≈ 0.595 µM)

**Q.** What about the urinary bactericidal titer (Escherichia coli [3]) of the same compound?
**A.** 8192 reciprocal titer

**Q.** What about the urinary bactericidal titer (Enterococcus faecalis [4]) of the same compound?
**A.** 2048 reciprocal titer

**Q.** What about the urinary bactericidal titer (Escherichia coli [5]) of the same compound?
**A.** 8192 reciprocal titer

**Q.** What about the urinary bactericidal titer (Escherichia coli [6]) of the same compound?
**A.** 4096 reciprocal titer

**Q.** And the urinary bactericidal titer (Escherichia coli [7])?
**A.** 32800 titer

**Q.** And the urinary bactericidal titer (Escherichia coli [8])?
**A.** 1024 reciprocal titer

**Q.** And the urinary bactericidal titer [9]?
**A.** 512 reciprocal titer

**Q.** What about the urinary bactericidal titer (Enterococcus faecalis [10]) of the same compound?
**A.** 512 reciprocal titer

**Q.** And the urinary bactericidal titer [11]?
**A.** 128 reciprocal titer

**Q.** And the urinary bactericidal titer (Escherichia coli [12])?
**A.** 16400 reciprocal titer

**Q.** What about the urinary bactericidal titer (Escherichia coli [13]) of the same compound?
**A.** 32800 reciprocal titer

**Q.** How did the urinary bactericidal titer (Escherichia coli [14]) turn out when `C[C@H]1COc2c(N3CCN(C)CC3)c(F)cc3c(=O)c(C(=O)O)cn1c23.C[C@H]1COc2c(N3CCN(C)CC3)c(F)cc3c(=O)c(C(=O)O)cn1c23.O` [LEVOFLOXACIN] was run?
**A.** 2048 reciprocal titer

**Q.** And the MIC (Escherichia coli [15])?
**A.** < 0.03 µg/mL

**Q.** And the urinary bactericidal titer [16]?
**A.** 1 reciprocal titer

**Q.** And the urinary bactericidal titer (Enterococcus faecalis [17])?
**A.** 0 reciprocal titer

**Q.** What about the urinary bactericidal titer (Pseudomonas aeruginosa [18]) of the same compound?
**A.** 4 reciprocal titer

**Q.** What about the urinary bactericidal titer (Pseudomonas aeruginosa [19]) of the same compound?
**A.** 4 reciprocal titer

**Q.** What about the urinary bactericidal titer (Escherichia coli [20]) of the same compound?
**A.** 2048 reciprocal titer

**Q.** And the urinary bactericidal titer [21]?
**A.** 4 reciprocal titer

**Q.** And the urinary bactericidal titer (Escherichia coli [22])?
**A.** 2048 reciprocal titer

**Q.** And the urinary bactericidal titer (Pseudomonas aeruginosa [23])?
**A.** 8 reciprocal titer

**Q.** And the urinary bactericidal titer (Staphylococcus aureus)?
**A.** 1 reciprocal titer

**Q.** What about the urinary bactericidal titer (Escherichia coli [24]) of the same compound?
**A.** 256 reciprocal titer

**Q.** What about the urinary bactericidal titer (Escherichia coli [25]) of the same compound?
**A.** 2048 reciprocal titer

**Q.** And the urinary bactericidal titer (Escherichia coli [26])?
**A.** 2048 reciprocal titer

**Q.** And the urinary bactericidal titer (Pseudomonas aeruginosa [27])?
**A.** 4 reciprocal titer

**Q.** What about the urinary bactericidal titer [28] of the same compound?
**A.** 2 reciprocal titer

**Q.** And the urinary bactericidal titer (Escherichia coli [29])?
**A.** 256 reciprocal titer

**Q.** And the urinary bactericidal titer (Escherichia coli [30])?
**A.** 1024 reciprocal titer

**Q.** And the urinary bactericidal titer (Pseudomonas aeruginosa [31])?
**A.** 128 reciprocal titer

**Q.** And the urinary bactericidal titer (Serratia marcescens)?
**A.** 32 reciprocal titer
